Data set [1] deals with T1, Cytosolic phospholipase A2 (Homo sapiens, UniProt P47712).
T1 sequence (P47712 whole entry): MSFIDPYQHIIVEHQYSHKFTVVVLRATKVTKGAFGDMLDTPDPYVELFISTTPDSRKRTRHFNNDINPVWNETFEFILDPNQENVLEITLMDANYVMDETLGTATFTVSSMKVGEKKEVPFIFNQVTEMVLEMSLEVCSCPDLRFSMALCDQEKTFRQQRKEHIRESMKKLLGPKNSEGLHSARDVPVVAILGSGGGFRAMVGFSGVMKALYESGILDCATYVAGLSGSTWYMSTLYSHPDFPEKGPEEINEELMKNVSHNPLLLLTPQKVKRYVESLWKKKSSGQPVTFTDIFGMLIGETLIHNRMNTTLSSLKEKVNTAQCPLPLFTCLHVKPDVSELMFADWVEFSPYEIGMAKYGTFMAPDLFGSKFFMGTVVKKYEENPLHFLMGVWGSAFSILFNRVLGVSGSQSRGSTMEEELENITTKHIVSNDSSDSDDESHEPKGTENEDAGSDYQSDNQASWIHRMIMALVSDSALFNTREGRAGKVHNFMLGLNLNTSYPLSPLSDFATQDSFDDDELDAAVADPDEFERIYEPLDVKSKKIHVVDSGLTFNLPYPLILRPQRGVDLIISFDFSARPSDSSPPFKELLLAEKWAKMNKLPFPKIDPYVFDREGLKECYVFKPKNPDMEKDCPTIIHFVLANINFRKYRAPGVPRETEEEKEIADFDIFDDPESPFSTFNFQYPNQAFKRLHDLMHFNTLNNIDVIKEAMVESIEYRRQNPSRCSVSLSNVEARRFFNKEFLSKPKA
Briefly: Inhibition of cPLA2-alpha in TPA-stimulated intact human platelets assessed as liberation of arachidonic acid after 60 mins. An outline of the steps:
(§1)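 Human platelets from buffy coat, washed in PBS/EDTA and resuspended in PBS (0.1 M, pH 7.4) at about 10⁸ cells/mL. Preincubated 5 min at 37 °C with ETYA (final 10 µM) and compound in DMSO, then CaCl₂ added for a further 5 min. Stimulated with TPA (final 2 µM) for 60 min at 37 °C. Released arachidonic acid quantified by SPE then RP-HPLC, UV 200 nm, against an internal standard.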

A short description of data set [2]: Metabolic stability in rat liver microsomes at 20 uM after 30 mins in presence of NADPH by reverse phased HPLC relative to control. The format is ADME, Microsome. The note with it: read-out: Stability. An outline of the steps: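 Rat liver microsomes at 5.7 mg protein/mL in PBS (0.1 M, pH 7.4); compound final 20 µM from DMSO. Preincubated 5 min at 37 °C, then started with NADPH (12 mM) and MgCl₂ (5 mM) solution. Stopped after 30 min with acetonitrile. Parent ketone peak measured by RP-HPLC at 240 nm and compared with an NADPH-free incubation. Mean of at least two independent determinations.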
(Liver microsomes are vesicles of endoplasmic reticulum, rich in cytochrome P450 enzymes.)

Data set [3] can be described thus: Solubility in sodium phosphate buffer at pH 7.4. The format is physicochemical. An outline of the steps:
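Supernatant diluted with acetonitrile and phosphoric acid, then quantified by RP-HPLC at 240 nm against a calibration curve. Mean ± SD, n = 3 (n = 2 for values <1 µg/mL).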

In data set [4] the target is T1, Cytosolic phospholipase A2. The data set is described as follows: Inhibition of human platelet cPLA2-alpha activity. An outline of the steps:
(§2)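 cPLA₂α isolated from human platelets. Incubated 60 min. Arachidonic acid released, with and without compound, measured by RP-HPLC with UV 200 nm after SPE cleanup, using an internal standard. Values are means of at least two independent determinations.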

Data set [5] has as its target T2, Cytosolic phospholipase A2 (Homo sapiens) (UniProt P47712).
T2 sequence (whole entry): T1 sequence (P47712 whole entry)
Briefly: Inhibition of human platelet cPLA2-alpha activity at 10 uM. The procedure, abridged:
as §2

Data set [6] has as its target T2, Cytosolic phospholipase A2 (Homo sapiens). The data set is described as follows: Inhibition of cPLA2-alpha in TPA-stimulated intact human platelets assessed as liberation of arachidonic acid at 10 um after 60 mins. The procedure, abridged:
as §1

This note sets out measurements from ChEMBL document CHEMBL1144717, “1-(2-Carboxyindol-5-yloxy)propan-2-ones as inhibitors of human cytosolic phospholipase A2alpha: synthesis, biological activity, metabolic stability, and solubility” (Bioorg Med Chem, 2008).

Converted amounts (≈) assume the structure as drawn. The source made the active and inactive calls. No cut-off for these calls is given here. Some results are limits rather than exact numbers.

The term IC50 denotes the point on the concentration scale where inhibition reaches its midpoint. In general, solubility refers to the dissolved amount per volume that the medium holds. Read a high solubility as much dissolved substance. By inhibition is commonly meant how much of the control response was suppressed. The low end stands for a response near the control, the high end for a response far below the control.

On to `CCCCCCCCc1ccc(OCC(=O)COc2ccc3c(c2)cc(C(=O)O)n3C)cc1`, for which the IC50 worked out at 0.6 µM in data set [1] and 1.2 µM in data set [4]. Also, the remaining at 0.5 h, 20 µM in data set [2] was less than 5%. In data set [3], this compound had a solubility of less than 0.001 mg/mL.

With `CCCCCCCCc1ccc(OCC(O)COc2ccc3c(c2)cc(C(=O)O)n3CC(=O)O)cc1` (stereo not given), the result in data set [5] and in data set [6] was inactive.

`CCCCCCCCc1ccc(OCC(=O)COc2ccc3c(c2)cc(C(=O)O)n3Cc2ccccc2)cc1`: the remaining at 0.5 h, 20 µM in data set [2] is less than 5%. The compound further came in with a solubility in data set [3] of less than 0.001 mg/mL. This compound also registered a half-inhibitory concentration (IC50) in data set [4] of 10 µM.

As for `CCCCCCCCc1ccc(OCC(=O)COc2ccc3[nH]c(C(=O)O)cc3c2)cc1`, the remaining at 0.5 h, 20 µM in data set [2] is less than 5%. The solubility in data set [3] was 0.0084 mg/mL (≈ 19.2 µM). Besides, in data set [4], half-maximal inhibition (IC50) required 3.3 µM.

In the case of `CCCCCCCCc1ccc(OCC(=O)COc2ccc3c(c2)cc(C(=O)O)n3CCN(C)C)cc1`, the remaining at 0.5 h, 20 µM in data set [2] was 9%. The inhibition in data set [5] is 32%. Further, the concentration in solution in data set [3] (solubility) was 0.046 mg/mL (≈ 90.4 µM). This compound had an IC50 in data set [4] of more than 10 µM.

On to `CCCCCCCCc1ccc(OCC(=O)COc2ccc3c(c2)cc(C(=O)O)n3CCC)cc1`, for which, in data set [2], the remaining at 0.5 h, 20 µM was less than 5%. In addition, the solubility in data set [3] was less than 0.001 mg/mL. In data set [4], this compound registered an IC50 of 2.1 µM.

On to `CCCCCCCCc1ccc(OCC(=O)COc2ccc3c(c2)cc(C(=O)O)n3Cc2ccc(C(=O)O)cc2)cc1`, for which the remaining at 0.5 h, 20 µM in data set [2] is 15%. This compound also came in with a solubility in data set [3] of 0.013 mg/mL (≈ 22.7 µM). Half-maximal inhibition in data set [4] (IC50) required 1.5 µM.

With `CCCCCCCCc1ccc(OCC(O)COc2ccc3c(c2)cc(C(=O)O)n3C)cc1` (stereo not given), the result in data set [5] and in data set [6] was inactive.

`CCCCCCCCc1ccc(OCC(=O)COc2ccc3c(c2)cc(C(=O)O)n3CCCC(=O)O)cc1`: the IC50 was 0.3 µM in data set [1] and 0.4 µM in data set [4]. The remaining at 0.5 h, 20 µM in data set [2] was less than 5%. The compound also had a solubility in data set [3] of 0.03 mg/mL (≈ 57.3 µM).

`CCCCCCCCc1ccc(OCC(=O)COc2ccc3c(c2)cc(C(=O)O)n3CCCCCC)cc1`: the remaining at 0.5 h, 20 µM in data set [2] is less than 5%. In addition, the inhibition in data set [5] is 42%. This compound came in with a solubility in data set [3] of less than 0.001 mg/mL. The compound further returned a half-maximal inhibitory concentration (IC50) in data set [4] of more than 10 µM.

As for `CCCCCCCCc1ccc(OCC(=O)COc2ccc3c(c2)cc(C(=O)O)n3CC(=O)O)cc1`, the 50% inhibitory concentration (IC50) is 1.3 µM in data set [1] and 0.3 µM in data set [4]. For the same compound, the remaining at 0.5 h, 20 µM in data set [2] came to 18%. The same compound displayed a solubility in data set [3] of 0.0081 mg/mL (≈ 16.3 µM).

For the compound `CCCCCCCCc1ccc(OCC(=O)COc2ccc3c(c2)cc(C(=O)O)n3CCCCCC(=O)O)cc1`, the IC50 in data set [1] turned out to be 0.5 µM; in data set [4], 0.6 µM. Further, the remaining at 0.5 h, 20 µM in data set [2] is less than 5%. Besides, in data set [3], the solubility came out at 0.017 mg/mL (≈ 30.8 µM).
